The source made the active and inactive calls. The calls are words filed in the database; no cut-off is given here.
What was measured:
Candida albicans [1] = test: Antifungal activity against Candida albicans ATCC 10231 assessed as inhibition of microbial growth by NCCLS protocol based method; type: functional
Procedure, shortened: (§1)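 Broth MIC50 determined following NCCLS guidelines in Sabouraud medium, with fungal suspension in 24-well format. Compound tested at 0.0625, 0.125, 0.5, 1, 2, 4, 8 and 16 μg/mL. Plates cultured statically at 35 °C. MIC50 is the lowest concentration giving 50% growth inhibition. Naftifine and fluconazole served as positive controls.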

Nakaseomyces glabratus = test: Antifungal activity against Candida glabrata ATCC 0001 assessed as inhibition of microbial growth by NCCLS protocol based method; type: functional; procedure, shortened: as §1
Pichia kudriavzevii = test: Antifungal activity against Candida krusei ATCC 6258 assessed as inhibition of microbial growth by NCCLS protocol based method; type: functional; procedure, shortened: as §1
Candida tropicalis = test: Antifungal activity against Candida tropicalis ATCC 1369 assessed as inhibition of microbial growth by NCCLS protocol based method; type: functional; procedure, shortened: as §1
Aspergillus fumigatus = test: Antifungal activity against Aspergillus fumigatus KM8001 assessed as inhibition of microbial growth by NCCLS protocol based method; type: functional; procedure, shortened: as §1
Candida albicans [2] = test: Antifungal activity against fluconazole-resistant Candida albicans 17# assessed as inhibition of microbial growth by NCCLS protocol based method; type: functional
Candida albicans [3] = test: Antifungal activity against fluconazole-resistant Candida albicans CaR assessed as inhibition of microbial growth by NCCLS protocol based method; type: functional
Candida albicans [4] = test: Antifungal activity against fluconazole-resistant Candida albicans 632 assessed as inhibition of microbial growth by NCCLS protocol based method; type: functional
Candida albicans [5] = test: Antifungal activity against fluconazole-resistant Candida albicans 901 assessed as inhibition of microbial growth by NCCLS protocol based method; type: functional
Candida albicans [6] = test: Antifungal activity against fluconazole-resistant Candida albicans 904 assessed as inhibition of microbial growth by NCCLS protocol based method; type: functional
Candida albicans [7] = test: Antifungal activity against Candida albicans ATCC SC5314 assessed as decrease in fungal cell density at 10 nM/mL by polarizing microscopy; type: functional, organism-based; conditions: dose 10.0 nmol/ml
Procedure, shortened: (§2)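 C. albicans ATCC SC5314 observed by polarizing microscopy over treatment time. Untreated, fluconazole- and naftifine-treated control groups were included. Cell density, dividing cells and cell fracture were assessed, with cell counts taken per field.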

Candida albicans [8] = test: Antifungal activity against Candida albicans ATCC SC5314 assessed as reduction in cell division at 10 nM/mL by polarizing microscopy; type: functional, organism-based; conditions: dose 10.0 nmol/ml; procedure, shortened: as §2
Candida albicans [9] = test: Antifungal activity against Candida albicans ATCC SC5314 assessed as induction of cell fracture at 10 nM/mL by polarizing microscopy; type: functional, organism-based; conditions: dose 10.0 nmol/ml; procedure, shortened: as §2
[10] = Inhibition of Candida albicans ATCC SC5314 SE incubated for 30 mins by spectrophotometric method
Procedure, shortened: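 Enzymes (SE, CYP51) extracted from C. albicans SC5314 using kits. 50 µg enzyme incubated with varying compound concentrations for 30 min at 37 °C in Tris pH 7.4, KCl, MgCl2, 2 mM NADPH, with squalene or eburicol as substrate. Reaction stopped with acetonitrile and centrifuged. Eburicol consumption (CYP51) read by HPLC. Squalene, after sulfuric acid/formaldehyde derivatization, read at 400 nm (SE). IC50 reported.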

MIC50 (Candida albicans [1]) [µg/mL]	MIC50 (Nakaseomyces glabratus) [µg/mL]	MIC50 (Pichia kudriavzevii) [µg/mL]	MIC50 (Candida tropicalis) [µg/mL]	MIC50 (Aspergillus fumigatus) [µg/mL]	Structure (SMILES)	MIC50 (Candida albicans [2]) [µg/mL]	MIC50 (Candida albicans [3]) [µg/mL]	MIC50 (Candida albicans [4]) [µg/mL]	MIC50 (Candida albicans [5]) [µg/mL]	MIC50 (Candida albicans [6]) [µg/mL]	Activity (Candida albicans [7])	Activity (Candida albicans [8])	Activity (Candida albicans [9])	IC50 [10] [nM]
0.5	0.25	0.5	0.25	8	CN(CC(=O)NC(Cn1ccnc1)C(=O)c1ccccc1)C(=O)c1cccc2ccccc12 (centres undefined)	–	–	–	–	–	–	–	–	–
0.25	0.5	0.5	0.25	8	O=C(NC(Cn1ccnc1)C(=O)NCc1ccncc1)c1cccc2ccccc12 (centres undefined)	–	–	–	–	–	–	–	–	–
0.125	0.25	0.25	0.25	8	CN(CC(=O)NC(Cn1ccnc1)C(=O)c1ccccc1)C(=O)c1ccc2ccccc2c1 (centres undefined)	–	–	–	–	–	–	–	–	–
0.5	0.5	0.5	1	8	CN(CC(=O)Nc1ccncc1)C(=O)c1cccc2ccccc12	–	–	–	–	–	–	–	–	–
0.25	0.25	0.5	0.25	> 16	CN(CC(=O)Nc1cccnc1)C(=O)c1cccc2ccccc12	–	–	–	–	–	–	–	–	–
0.5	0.25	0.5	0.5	> 16	O=C(NC(Cn1ccnc1)C(=O)NC1CCCCC1)c1ccc2ccccc2c1 (centres undefined)	–	–	–	–	–	–	–	–	–
0.5	0.5	0.25	0.25	> 16	CN(CC(=O)NCc1cccnc1)C(=O)c1ccc2ccccc2c1	–	–	–	–	–	–	–	–	–
0.5	0.25	0.5	1	> 16	O=C(NC(Cn1ccnc1)C(=O)NC1CCCCC1)c1cccc2ccccc12 (centres undefined)	–	–	–	–	–	–	–	–	–
0.25	0.25	1	0.5	8	O=C(NC(Cn1ccnc1)C(=O)NC1CCCC1)c1ccc2ccccc2c1 (centres undefined)	–	–	–	–	–	–	–	–	–
0.25	0.5	1	0.5	> 16	CC(C)C(NC(=O)c1cccc2ccccc12)C(=O)NC(Cn1ccnc1)C(=O)c1ccccc1 (centres undefined)	–	–	–	–	–	–	–	–	–
0.25	0.25	0.5	0.125	8	O=C(CNC(=O)c1cccc2ccccc12)NC(Cn1ccnc1)C(=O)c1ccccc1 (centres undefined)	–	–	–	–	–	–	–	–	–
0.25	2	0.5	1	8	CN(CC(=O)NCc1ccncc1)C(=O)c1ccc2ccccc2c1	–	–	–	–	–	–	–	–	–

Structure (SMILES)	MIC50 (Candida albicans [1]) [µg/mL]	MIC50 (Nakaseomyces glabratus) [µg/mL]	MIC50 (Pichia kudriavzevii) [µg/mL]	MIC50 (Candida tropicalis) [µg/mL]	MIC50 (Aspergillus fumigatus) [µg/mL]	MIC50 (Candida albicans [2]) [µg/mL]	MIC50 (Candida albicans [3]) [µg/mL]	MIC50 (Candida albicans [4]) [µg/mL]	MIC50 (Candida albicans [5]) [µg/mL]	MIC50 (Candida albicans [6]) [µg/mL]	Activity (Candida albicans [7])	Activity (Candida albicans [8])	Activity (Candida albicans [9])	IC50 [10] [nM]
CN(C/C=C/c1ccccc1)Cc1cccc2ccccc12 [NAFTIFINE]	0.5	0.25	2	0.5	8	> 16	> 16	> 16	> 16	> 16	Active	Active	Active	284
